The values below come from ChEMBL document CHEMBL4325878, “SAR of a new antischistosomal urea carboxylic acid” (Bioorg Med Chem Lett, 2018).

Converted amounts (≈) assume the structure as drawn. The source made the active and inactive calls. The rule behind the calls is not given here.

Data set [1] can be described thus: Intrinsic clearance in human liver microsomes assessed per mg protein after 60 mins in presence of NADPH. The format is ADME, Microsome. Conditions: 1 h. In outline:
(§1)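 In vitro intrinsic clearance determined in human and in mouse liver microsomes. Control incubations run without NADPH co-factor; parameters were not derived where compound was lost in those co-factor-free controls.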
For orientation: Microsomes from liver hold many membrane-bound enzymes, among them those of drug oxidation.

Data set [2] in a line: Kinetic solubility of compound in 0.01 M HCL at 10 mg/ml at pH 2 by nephelometry. The class given is physicochemical. Conditions: read-out: Kinetic_solubility. In outline: (§2)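 DMSO solutions of compound spiked into pH 6.5 phosphate buffer or 0.01 M HCl (approx. pH 2.0); nephelometry read-out, reported as a solubility concentration range.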
Data set [3] has as its system Schistosoma mansoni. In words: Antischistosomal activity against adult stage of Schistosoma mansoni cercariae at 10 uM after 72 hrs by microscopic analysis. The format is functional, organism-based. In outline: (§3)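 Newly transformed schistosomula and cultured adult S. mansoni were exposed in vitro to compound at 10 μM.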
Data set [4] is described as follows: Intrinsic clearance in mouse liver microsomes assessed per mg protein after 60 mins in presence of NADPH. The class given is ADME, Microsome. Conditions: 1 h. In a few lines: as §1
Data set [5] can be described thus: Kinetic solubility of compound in pH 6.5 phosphate buffer at 10 mg/ml by nephelometry. The format is physicochemical. Conditions: read-out: Kinetic_solubility. In a few lines:
as §2

Data set [6] relates to Schistosoma mansoni. Description: Antischistosomal activity against newly transformed Schistosoma mansoni cercariae at 10 uM after 72 hrs by microscopic analysis. The format is functional, organism-based. In outline:
as §3

A further data set has as its system L6. Description: Cytotoxicity against rat L6 cells up to 200 uM. The class given is cell-based. In outline:
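Growth inhibition of rat L6 myoblasts was used as the host-cell cytotoxicity measure, testing compound at concentrations up to 200 μM.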

Data set [7] concerns Schistosoma mansoni. Description: Antischistosomal activity against Schistosoma mansoni cercariae infected in NMRI mouse assessed as worm burden reduction at 100 mg/kg, po administered as single dose on day 49 of post infection and measured on day 21 of post treatment relative to control. The format is functional. Also on record: scale not given: the % may be the effect or the level left. In a few lines: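 Single 100 mg/kg oral dose given to S. mansoni-infected mice; in vivo activity read as worm burden reduction versus an untreated control group, with statistical comparison to control.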

Data set [8] concerns Schistosoma mansoni. Description: Antischistosomal activity against adult stage of Schistosoma mansoni infected in NMRI nude mouse administered as single oral dose on day 49 of post infection. The class given is functional. The following applies: 1176 h.
Data set [9] concerns Schistosoma mansoni. Description: Antischistosomal activity against adult stage of Schistosoma mansoni cercariae after 72 hrs by microscopic analysis. The class given is functional.

In the case of `CC(C)(NC(=O)Nc1ccc(F)c(C(F)(F)F)c1)C(=O)O`, the microsomal intrinsic clearance in data set [1] and in data set [4] was under 7 µL/min throughout. Also, the solubility kinetic was 25 to 50 µg/mL (≈ 81.1 to 162 µM) in [2] and over 100 µg/mL in data set [5]. Moreover, the result with Schistosoma mansoni [3] and in the data set with Schistosoma mansoni [6] was inactive.

Regarding `CCOC(=O)C(C)(C)NC(=O)Nc1ccc(F)c(C(F)(F)F)c1`, the solubility kinetic in data set [2] and in data set [5] was 3.1 to 6.3 µg/mL (≈ 9.22 to 18.7 µM) throughout. For the same compound, the Activity result in the data set on L6 was “Non-Toxic”; in the data set with Schistosoma mansoni [7], 70%. The result in the data set with Schistosoma mansoni [3] and with Schistosoma mansoni [6] was inactive.

Turning to `CC(C)(NC(=O)Nc1ccccc1)C(=O)O`, the microsomal intrinsic clearance in data set [1] and in data set [4] was under 7 µL/min in each case. Further, the solubility kinetic in data set [2] was over 100 µg/mL; in [5], 50 to 100 µg/mL (≈ 225 to 450 µM). Moreover, the Activity result with L6 is “Non-Toxic”; in the data set with Schistosoma mansoni [7], 20%. In addition, the result in the data set on Schistosoma mansoni [3] and in the data set with Schistosoma mansoni [6] was inactive.

Take `CC(C)(C(=O)O)N1Cc2cc(F)c(C(F)(F)F)cc2NC1=O`: the microsomal intrinsic clearance in data set [1] and in [4] was under 7 µL/min each time. Further, the solubility kinetic in data set [2] was 50 to 100 µg/mL (≈ 156 to 312 µM); in data set [5], over 100 µg/mL. Further, the results for the Activity result in the data set on L6 and with Schistosoma mansoni [7] were “Non-Toxic” and 0%, respectively. Moreover, the outcome in the data set on Schistosoma mansoni [3] and in the data set with Schistosoma mansoni [6] was inactive.

`CC1(C)NC(=O)N(c2ccc(F)c(C(F)(F)F)c2)C1=O`: the 50% effective dose (ED50) (as a rule, the midpoint of the dose-response relation) in the data set on Schistosoma mansoni [8] stood at 172 mg/kg.

As to `CC(C)(C(=O)O)n1c(=O)[nH]c2cc(C(F)(F)F)c(F)cc21`, the microsomal intrinsic clearance in data set [1] and in data set [4] was under 7 µL/min each time. Besides, the values for the solubility kinetic in data set [2] and in data set [5] were 50 to 100 µg/mL (≈ 163 to 327 µM) and over 100 µg/mL, respectively. Besides, the Activity entry with L6 is recorded as “Non-Toxic”; in the data set on Schistosoma mansoni [7] it was 0%. For the same compound, the result in the data set with Schistosoma mansoni [3] and in the data set on Schistosoma mansoni [6] was inactive.

For `O=C(C1CCCCC1)N1CC(=O)N2CCc3ccccc3C2C1` (stereo not given) [PRAZIQUANTEL], in the data set with Schistosoma mansoni [9], the LC50 (in general, the concentration lethal to half of the exposed cells or organisms) stood at 77 nM. In addition, the Activity in the data set on Schistosoma mansoni [7] came out at 15%.

On to `CC(C)(CC(=O)Nc1ccc(F)c(C(F)(F)F)c1)C(=O)O`, for which the microsomal intrinsic clearance in data set [1] and in data set [4] was under 7 µL/min throughout. The solubility kinetic in [2] and in data set [5] was 25 to 50 µg/mL (≈ 81.4 to 163 µM) each time. The Activity entry with L6 is reported as “Non-Toxic”; in the data set with Schistosoma mansoni [7] it was 42%. Moreover, the outcome with Schistosoma mansoni [3] and in the data set with Schistosoma mansoni [6] was inactive.

As to `CC(C)(C(=O)O)N1CCCN(c2ccc(F)c(C(F)(F)F)c2)C1=O`, the microsomal intrinsic clearance in [1] and in data set [4] was under 7 µL/min in each case. The solubility kinetic in [2] and in data set [5] was over 100 µg/mL in each case. The Activity result is on record as “Non-Toxic” with L6 and 14% in the data set with Schistosoma mansoni [7]. The outcome with Schistosoma mansoni [3] and in the data set on Schistosoma mansoni [6] was inactive.

Regarding `O=C(Nc1ccc(F)c(C(F)(F)F)c1)NC1(C(=O)O)CCC1`, the results for the microsomal intrinsic clearance in data set [1] and in [4] were 7 µL/min and under 7 µL/min, respectively. For the same compound, the solubility kinetic in data set [2] was 50 to 100 µg/mL (≈ 156 to 312 µM); in data set [5], over 100 µg/mL. Further, the Activity entry in the data set on L6 is given as “Non-Toxic”; in the data set on Schistosoma mansoni [7] it was 21%. In addition, the result with Schistosoma mansoni [3] and with Schistosoma mansoni [6] was inactive.

For the compound `O=C(O)CNC(=O)Nc1ccc(F)c(C(F)(F)F)c1`, the microsomal intrinsic clearance in [1] and in data set [4] was under 7 µL/min throughout. The solubility kinetic in data set [2] and in data set [5] was over 100 µg/mL in each case. Moreover, the Activity entry is recorded as “Non-Toxic” in the data set with L6 and 49% in the data set with Schistosoma mansoni [7]. For the same compound, the outcome in the data set on Schistosoma mansoni [3] and in the data set with Schistosoma mansoni [6] was inactive.

`CC(C)(NC(=O)Cc1ccc(F)c(C(F)(F)F)c1)C(=O)O`: the microsomal intrinsic clearance in data set [1] and in data set [4] was under 7 µL/min each time. Moreover, the solubility kinetic lay in the range of 50 to 100 µg/mL (≈ 163 to 325 µM) in data set [2] and 25 to 50 µg/mL (≈ 81.4 to 163 µM) in [5]. Also, the Activity result in the data set with L6 is reported as “Non-Toxic”; in the data set on Schistosoma mansoni [7], 0%. For the same compound, the result in the data set with Schistosoma mansoni [3] and in the data set on Schistosoma mansoni [6] was inactive.

In the case of `CC(C)(NC(=O)Nc1ccc(F)c(C(F)(F)F)c1)C(N)=O`, the microsomal intrinsic clearance in data set [1] is 19 µL/min; in data set [4], 18 µL/min. Further, the solubility kinetic in data set [2] and in [5] was 50 to 100 µg/mL (≈ 163 to 325 µM) throughout. The results for the Activity entry in the data set with L6 and in the data set with Schistosoma mansoni [7] were “Non-Toxic” and 38%, respectively. The outcome in the data set with Schistosoma mansoni [3] and in the data set with Schistosoma mansoni [6] was inactive.

In the case of `O=C(Nc1ccc(F)c(C(F)(F)F)c1)NC1(C(=O)O)CC1`, the microsomal intrinsic clearance in data set [1] and in data set [4] was under 7 µL/min each time. In addition, the solubility kinetic in data set [2] and in data set [5] was over 100 µg/mL each time. Besides, the Activity result with L6 is recorded as “Non-Toxic”; in the data set on Schistosoma mansoni [7], 4%. Also, the outcome in the data set on Schistosoma mansoni [3] and in the data set with Schistosoma mansoni [6] was inactive.
